Legend:
Phosphodiesterase 4 = Phosphodiesterase 4 (Homo sapiens, UniProt P27815+Q08499+Q07343+Q08493); test: Inhibitory concentration against phosphodiesterase 4 (PDE4) in cytosol of human neutrophils; format: protein assay
Mus musculus [1] = test: Percent inhibition of arachidonic acid (AA) […], induced mouse ear edema after pretreatment at a concentration of 30 umol/kg (po); format: functional
Method in brief: (§1)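 Female NMRI mice, 25–32 g, n = 8 per group. Compound in water (pH 6.5–7) given by gavage at 30 μmol/kg, 1 h before 3 mg arachidonic acid in 10 μL acetone applied to the right ear.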

Mus musculus [2] = test: Percent inhibition of arachidonic acid induced mouse ear edema after 1 hr pretreatment with 30 uM/kg peroral dose; format: functional; method in brief: as §1
[3] = Inhibition of LPS-stimulated tumor necrosis factor-alpha release by human whole blood; format: functional
Method in brief: (§2)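 Heparinized venous human whole blood (8 U/mL) from healthy volunteers, preincubated 15 min at 37 °C with compound (0.001–10 μM final, 0.1% DMSO). Then stimulated with LPS (1 μg/mL final) for 4 h at 37 °C. Plasma TNFα measured by nonisotopic immunoassay. IC30 from concentration–inhibition curves by nonlinear regression. Means of two independent determinations in triplicate.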

[4] = Inhibition of N-formyl-methionyl-leucyl-phenylalanine (fMLP)-stimulated production of reactive oxygen species (ROS) in human PMNL by 35% of control; format: functional
Method in brief: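 PMNL isolated from citrated human blood (dextran sedimentation, ficoll, hypotonic lysis), 1.25 × 10^7 cells/mL. Buffer: HEPES saline with Mg/Ca, glucose, BSA, 10 μM luminol, 4 μM microperoxidase. […] IC35 by nonlinear regression. Two independent determinations in triplicate.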

[5] = Inhibition of LPS-stimulated Tumor necrosis factor alpha release by human whole blood; format: functional; method in brief: as §2

Log IC50 (Phosphodiesterase 4) | SMILES | inhibition in vivo at 30 µmol/kg (Mus musculus [1]) [%] | further results
-6.8 | COc1ccc(C2=NN(C)C(=O)C3CCCCC23)cc1OC (centres undefined) | – | –
-7.9 | COc1ccc(C2=NN(Cc3cccc(C(=O)O)c3)C(=O)C3CCCCC23)cc1OC (centres undefined) | 18 | –
-8 | COc1ccc(C2=NN(Cc3cccc(O)c3)C(=O)C3CCCCC23)cc1OC (centres undefined) | – | –
-7.8 | COc1ccc(C2=NN(C/C=C/c3ccccc3)C(=O)C3CCCCC23)cc1OC (centres undefined) | – | –
-7.5 | COc1ccc(C2=NN(CCCCCC(=O)[O-])C(=O)C3CCCCC23)cc1OC.[Na+] (centres undefined) | 18 | –
-7.6 | COc1ccc(C2=NN(CCCCCCCC(=O)O)C(=O)C3CCCCC23)cc1OC (centres undefined) | – | Inhibition (Mus musculus [2]): 13%
-7.9 | COc1ccc(C2=NN(C(C)(C)C)C(=O)C3CCCCC23)cc1OC (centres undefined) | – | –
-9.2 | COc1ccc(C2=NN(C3CCCCC3)C(=O)C3CC=CCC23)cc1OC (centres undefined) | 13 | –
– | COc1ccc(C2=NN(C3CCCCCC3)C(=O)C3CC=CCC23)cc1OC (centres undefined) | 59 | pIC30 [3]: 7.05; pIC35 [4]: 6.82
-8.9 | COc1ccc(C2=NN(C3CCSCC3)C(=O)C3CC=CCC23)cc1OC (centres undefined) | – | –
-9.4 | COc1ccc(C2=NN(C3C4CC5CC(C4)CC3C5)C(=O)C3CC=CCC23)cc1OC (centres undefined) | 51 | pIC30 [3]: 7.22; pIC35 [4]: 6.3
-8.9 | COc1ccc(C2=NN(C3CCOCC3)C(=O)C3CC=CCC23)cc1OC (centres undefined) | 2 | –
– | COc1ccc(C2=NN(C3CCCCCC3)C(=O)C3CC=CCC23)c2c1OC1(CCCC1)C2 (centres undefined) | 49 | –
-6.5 | COc1ccc(C2=NN(CCN(C)C)C(=O)C3CCCCC23)cc1OC (centres undefined) | – | –
-7.2 | COc1ccc(C2=NN(CC#N)C(=O)C3CCCCC23)cc1OC (centres undefined) | – | –
-7.7 | COc1ccccc1CN1N=C(c2ccc(OC)c(OC)c2)C2CCCCC2C1=O (centres undefined) | – | –
-8.1 | COc1ccc(C2=NN(CC3CC3)C(=O)C3CC=CCC23)cc1OC (centres undefined) | 15 | –
-6.8 | COc1ccc(C2=NN(CCO)C(=O)C3CCCCC23)cc1OC (centres undefined) | – | –
-8.1 | COc1ccc(C2=NN(Cc3ccccc3O)C(=O)C3CCCCC23)cc1OC (centres undefined) | – | –

Log IC50 (Phosphodiesterase 4) | SMILES | inhibition in vivo at 30 µmol/kg (Mus musculus [1]) [%] | further results
-9.3 | COc1ccc(C2=NN(C3CCCCCCC3)C(=O)C3CC=CCC23)cc1OC (centres undefined) | 30 | –
-9.2 | COc1ccc(C2=NN(C3CCCCCC3)C(=O)C3CCCCC23)c2c1OC1(CCCC1)C2 (centres undefined) | 29 | –
-7.4 | CCN1N=C(c2ccc(OC)c(OC)c2)C2CCCCC2C1=O (centres undefined) | – | –
-8.6 | COc1ccc(C2=NN(C(C)C)C(=O)C3CCCCC23)cc1OC (centres undefined) | 14 | –
-7 | COc1ccc(C2=NN(CCCCCCN(C)C)C(=O)C3CCCCC23)cc1OC (centres undefined) | – | –
-7.4 | C#CCN1N=C(c2ccc(OC)c(OC)c2)C2CCCCC2C1=O (centres undefined) | – | –
-9.3 | COc1ccc(C2=NN(C3CCCC3)C(=O)C3CC=CCC23)cc1OC (centres undefined) | 19 | –
-7.3 | COc1ccc(C2=NN(Cc3ccc(C(=O)O)cc3)C(=O)C3CCCCC23)cc1OC (centres undefined) | 27 | –
-7.9 | COc1ccc(C2=NN(CCCOc3ccccc3)C(=O)C3CCCCC23)cc1OC (centres undefined) | – | –
-7.6 | COc1ccc(C2=NN(c3ccccc3)C(=O)C3CCCCC23)cc1OC (centres undefined) | – | –
-7.8 | CCCN1N=C(c2ccc(OC)c(OC)c2)C2CCCCC2C1=O (centres undefined) | – | –
-7.8 | COc1ccc(C2=NN(Cc3ccncc3)C(=O)C3CCCCC23)cc1OC (centres undefined) | 29 | –
-8.2 | COc1ccc(CN2N=C(c3ccc(OC)c(OC)c3)C3CCCCC3C2=O)cc1 (centres undefined) | 13 | –
-8 | COc1ccc(C2=NN(CCCCn3ccnc3)C(=O)C3CCCCC23)cc1OC (centres undefined) | 39 | –
– | COc1ccc(C2=NN(C3CCCCCC3)C(=O)C3CC=CCC23)c2c1OC(C)(C)C2 (centres undefined) | 54 | pIC30 [3]: 7.05
-8 | COc1ccc(C2=NN(CC(=O)c3ccccc3)C(=O)C3CCCCC23)cc1OC (centres undefined) | – | –
-5.7 | COc1ccc(C2=NN(CC(=O)O)C(=O)C3CCCCC23)cc1OC (centres undefined) | – | –
-8 | COc1ccc(C2=NN(Cc3ccc(O)cc3)C(=O)C3CCCCC23)cc1OC (centres undefined) | – | –
-9.1 | COc1ccc(C2=NN(C3Cc4ccccc4C3)C(=O)C3CC=CCC23)cc1OC (centres undefined) | – | –

Log IC50 (Phosphodiesterase 4) | SMILES | inhibition in vivo at 30 µmol/kg (Mus musculus [1]) [%] | further results
-7.1 | COc1ccc(C2=NN(CCCCCCN)C(=O)C3CCCCC23)cc1OC (centres undefined) | – | –
-7.6 | COc1cc(CN2N=C(c3ccc(OC)c(OC)c3)C3CCCCC3C2=O)cc(OC)c1 (centres undefined) | – | –
-8.4 | COc1ccc(C2=NN(C3CCCC3)C(=O)C3CCCCC23)cc1OC (centres undefined) | – | –
-8.6 | COc1ccc(C2=NN(C3CCCCCC3)C(=O)C3CCCCC23)cc1OC (centres undefined) | 18 | pIC30 [5]: 7.3
-7.2 | CCOC(=O)CN1N=C(c2ccc(OC)c(OC)c2)C2CCCCC2C1=O (centres undefined) | – | –
-7.5 | COc1ccc(C2=NN(CCCO)C(=O)C3CCCCC23)cc1OC (centres undefined) | – | –
-6.3 | COc1ccc(C2=NN(CCn3ccnc3)C(=O)C3CCCCC23)cc1OC (centres undefined) | – | –
-8.9 | COc1ccc(C2=NN(C(C)C)C(=O)C3CC=CCC23)cc1OC (centres undefined) | 15 | –
-7.6 | C=CCN1N=C(c2ccc(OC)c(OC)c2)C2CCCCC2C1=O (centres undefined) | – | –
-7 | COc1ccc(C2=NN(CCCCN(C)C)C(=O)C3CCCCC23)cc1OC (centres undefined) | – | –
-8.5 | COc1cccc(CN2N=C(c3ccc(OC)c(OC)c3)C3CCCCC3C2=O)c1 (centres undefined) | 8 | –
-7.6 | COc1ccc(C2=NN(CCc3ccccc3)C(=O)C3CCCCC23)cc1OC (centres undefined) | – | –
-7.6 | COc1ccc(C2=NN(Cc3ccccn3)C(=O)C3CCCCC23)cc1OC (centres undefined) | – | –
-7.9 | COC(=O)c1ccc(CN2N=C(c3ccc(OC)c(OC)c3)C3CCCCC3C2=O)cc1 (centres undefined) | – | –
-7.6 | COc1ccc(C2=NN(Cc3cccnc3)C(=O)C3CCCCC23)cc1OC (centres undefined) | – | –
– | COc1ccc([C@@H]2CNC(=O)C2)cc1OC1CCCC1 [(-)-ROLIPRAM] | – | Inhibition (Mus musculus [2]): 55%
– | COc1ccc([C@H](Cc2ccncc2)c2ccccc2)cc1OC1CCCC1 [CDP840] | 48 | pIC30 [3]: 4.82; pIC35 [4]: 7.2
– | COc1ccc([C@]2(C#N)CC[C@@H](C(=O)O)CC2)cc1OC1CCCC1 [CILOMILAST] | 33 | pIC30 [3]: 4.89; pIC35 [4]: 7.04

Source: ChEMBL document CHEMBL1135581, “Novel selective PDE4 inhibitors. 3. In vivo antiinflammatory activity of a new series of N-substituted cis-tetra- and cis-hexahydrophthalazinones” (J Med Chem, 2002)
